Test results from ChEMBL document CHEMBL2046342, “Re-engineering aryl methylcarbamates to confer high selectivity for inhibition of Anopheles gambiae versus human acetylcholinesterase” (2012).
In brackets after ≈: the same amount, converted by molar mass.

What was measured:
[1] = molecular target: Acetylcholinesterase (Anopheles gambiae) (UniProt Q869C3); experiment: Inhibition of Anopheles gambiae AChE expressed in Escherichia coli after 6 mins by Ellman assay
Summary of the method: (§1)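 Time-dependent inactivation of recombinant AgAChE (purified to 2,500 ± 100 U/mg) monitored by Ellman assay. Residual velocity (v/v0) was measured against incubation time at fixed inhibitor levels, and kobs came from the ln(v/v0) vs t slope. kobs at three or more [I] was plotted against [I], and the linear slope gave apparent second-order ki (mM⁻¹ min⁻¹). Final DMSO was constant at 0.1% (v/v).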

[2] = molecular target: Acetylcholinesterase (Homo sapiens) (UniProt P22303); experiment: Inhibition of human recombinant AChE after 6 mins by Ellman assay
Summary of the method: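 Recombinant human AChE was assayed by Ellman method for time-dependent inactivation at fixed inhibitor concentrations. Pseudo-first-order kobs was taken from ln(v/v0) vs incubation time. Three or more inhibitor levels gave kobs vs [I], and its linear slope gave apparent ki (mM⁻¹ min⁻¹). DMSO was held at 0.1% (v/v) final.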

[3] = Selectivity ratio of Ki for Anopheles gambiae AChE to Ki for human recombinant AChE
Summary of the method: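 Ratio ki(Ag)/ki(h) of apparent second-order inactivation constants, both from Ellman-assay kobs vs [I] slopes using purified recombinant AgAChE and recombinant hAChE. Error in the ratio was computed by standard propagation of error.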

[4] = tested on: Anopheles gambiae; experiment: Toxicity in anesthetized Anopheles gambiae G3 assessed as mortality treated as topical application assessed per mosquito after 24 hrs; format: functional
[5] = tested on: Anopheles gambiae; experiment: Toxicity in Anopheles gambiae G3 assessed as mortality treated as tarsal contact using dried filter papers after 24 hrs; format: functional; conditions: G3, 24 h
[6] = molecular target: Acetylcholinesterase (Anopheles gambiae) (UniProt Q869C3); experiment: Inhibition of Anopheles gambiae AChE; conditions: concentration not given here; summary of the method: as §1
[7] = tested on: Anopheles gambiae; experiment: Toxicity in Anopheles gambiae G3 assessed as mortality at 1000 ug/ml treated as tarsal contact using dried filter papers after 24 hrs; format: functional
Summary of the method: (§2)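 Tarsal contact assay. Filter papers were treated with ethanolic carbamate solutions and dried, and adult Anopheles gambiae were exposed for 1 h. Mortality was scored after 24 h. Concentrations refer to the solutions used to treat the papers.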

[8] = tested on: Anopheles gambiae; experiment: Toxicity in Anopheles gambiae G3 assessed as mortality at 250 ug/ml treated as tarsal contact using dried filter papers after 24 hrs; format: functional; summary of the method: as §2
[9] = Selectivity ratio of Torpedo californica AChE to human AChE
[10] = molecular target: Acetylcholinesterase (Anopheles gambiae) (UniProt Q869C3); experiment: Inhibition of Anopheles gambiae AChE at 6 uM after 1 hr

Chain of Acetylcholinesterase (Anopheles gambiae) (Q869C3 39-737 limits assumed): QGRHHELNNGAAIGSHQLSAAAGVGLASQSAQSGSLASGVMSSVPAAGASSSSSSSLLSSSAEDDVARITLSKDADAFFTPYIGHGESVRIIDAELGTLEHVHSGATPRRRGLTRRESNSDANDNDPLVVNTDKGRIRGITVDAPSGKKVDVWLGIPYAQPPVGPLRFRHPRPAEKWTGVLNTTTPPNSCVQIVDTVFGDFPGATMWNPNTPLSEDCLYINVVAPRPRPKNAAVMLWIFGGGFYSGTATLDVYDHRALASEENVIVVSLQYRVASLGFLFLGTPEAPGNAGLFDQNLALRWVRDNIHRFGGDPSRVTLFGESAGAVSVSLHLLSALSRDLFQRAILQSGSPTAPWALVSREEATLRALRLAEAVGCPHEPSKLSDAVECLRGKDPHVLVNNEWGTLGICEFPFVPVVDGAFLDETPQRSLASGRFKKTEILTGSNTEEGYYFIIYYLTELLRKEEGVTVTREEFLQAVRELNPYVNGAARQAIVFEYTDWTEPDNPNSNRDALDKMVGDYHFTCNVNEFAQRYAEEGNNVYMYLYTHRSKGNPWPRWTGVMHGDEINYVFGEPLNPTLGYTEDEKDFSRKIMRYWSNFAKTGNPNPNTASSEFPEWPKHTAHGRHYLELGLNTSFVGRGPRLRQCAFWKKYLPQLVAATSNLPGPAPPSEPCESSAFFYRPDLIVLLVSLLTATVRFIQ
Chain of Acetylcholinesterase (Homo sapiens) (P22303 whole entry): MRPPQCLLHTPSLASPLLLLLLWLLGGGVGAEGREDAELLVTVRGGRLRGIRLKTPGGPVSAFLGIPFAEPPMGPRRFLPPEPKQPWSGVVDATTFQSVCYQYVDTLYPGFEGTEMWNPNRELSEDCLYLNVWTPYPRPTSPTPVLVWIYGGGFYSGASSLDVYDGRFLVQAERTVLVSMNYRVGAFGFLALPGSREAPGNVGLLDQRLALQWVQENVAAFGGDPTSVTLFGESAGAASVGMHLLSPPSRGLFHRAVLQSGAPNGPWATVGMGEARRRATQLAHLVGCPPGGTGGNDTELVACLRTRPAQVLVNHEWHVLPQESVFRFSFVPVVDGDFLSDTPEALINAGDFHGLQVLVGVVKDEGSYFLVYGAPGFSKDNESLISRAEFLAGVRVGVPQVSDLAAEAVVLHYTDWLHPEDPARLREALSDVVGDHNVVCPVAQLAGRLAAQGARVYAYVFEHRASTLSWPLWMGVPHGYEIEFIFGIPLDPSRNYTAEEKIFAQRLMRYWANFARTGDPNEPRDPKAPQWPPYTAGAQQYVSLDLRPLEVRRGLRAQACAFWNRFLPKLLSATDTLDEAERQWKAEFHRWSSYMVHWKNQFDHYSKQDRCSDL

| Compound | apparent second-order inhibition rate constant ki [1] [M⁻¹ s⁻¹] | Kinact [2] [M⁻¹ s⁻¹] | Ratio Ki [3] | LD50 [4] [ng] | LC50 [5] [µg/mL] | inhibition [6] [%] | Activity [7] [%] | Activity [8] [%] | Selectivity ratio [9] | inhibition [10] [%] |
| --- | --- | --- | --- | --- | --- | --- | --- | --- | --- | --- |
| CNC(=O)Oc1cccc2c1OC(C)(C)O2 [BENDIOCARB] | 14000 | 1850 | 7.6 | 0.74 | 16 (≈ 71.7 µM) | 49 |  |  |  |  |
| CNC(=O)Oc1ccccc1OCC1CCCC1 | 163 | 4.67 | 36 |  |  |  |  |  |  |  |
| CCC(CC)COc1ccccc1OC(=O)NC | 4250 | 8 | 530 | 81 |  |  | 27 |  |  |  |
| CNC(=O)Oc1ccccc1OC(C)C [PROPOXUR] | 4430 | 283 | 16 | 3.2 | 39 (≈ 186 µM) | 49 |  |  |  |  |
| CCC(C)(CC)c1cccc(OC(=O)NC)c1 | 88000 | 9220 | 9.5 |  |  |  |  | 72 |  |  |
| CCCC(C)(C)c1cccc(OC(=O)NC)c1 | 112000 | 22700 | 4.9 |  | 236 (≈ 1000 µM) |  |  |  |  |  |
| CNC(=O)Oc1cccc(C)c1 [METOLCARB] | 287 | 8.67 | 33 |  | 712 (≈ 4310 µM) |  |  |  |  |  |
| CNC(=O)Oc1cccc2c1OC(C)(C)C2 [CARBOFURAN] | 43700 | 7130 | 6.1 | 0.85 | 16 (≈ 72.3 µM) | 49 |  |  |  |  |
| CCCCc1cccc(OC(=O)NC)c1 | 12400 | 535 | 23 |  | 237 (≈ 1140 µM) |  |  |  |  |  |
| CCC(C)(C)c1cccc(OC(=O)NC)c1 | 127000 | 13100 | 9.7 |  | 115 (≈ 520 µM) |  |  |  |  |  |
| CC[Si](C)(C)c1cccc(OC(=O)NC)c1 | 25200 | 1830 | 14 | 8 | 169 (≈ 712 µM) |  |  |  |  |  |
| CCC(CC)COc1cccc(OC(=O)NC)c1 | 480 | 83.3 | 5.8 |  |  |  |  |  |  |  |
| CCN(C)C(=O)Oc1cccc([C@H](C)N(C)C)c1 |  |  |  |  |  |  |  |  | 1500 |  |
| CNC(=O)Oc1cccc(C(C)(C)C(F)(F)F)c1 | 26300 | 2320 | 11 |  | 61 (≈ 233 µM) |  |  |  |  |  |
| CCC(CC)CSc1ccccc1OC(=O)NC | 30800 | 242 | 130 | 10 |  |  | 27 |  |  |  |
| CCC(C)c1cccc(OC(=O)NC)c1 (racemic) | 167000 | 31800 | 5.3 | 1.6 | 31 (≈ 150 µM) |  |  |  |  |  |
| CNC(=O)Oc1cccc(C(C)C)c1 | 54500 | 6380 | 8.5 |  |  |  |  |  |  |  |
| CNC(=O)Oc1cccc2ccccc12 |  |  |  |  |  | 49 |  |  |  |  |

| Compound | apparent second-order inhibition rate constant ki [1] [M⁻¹ s⁻¹] | Kinact [2] [M⁻¹ s⁻¹] | Ratio Ki [3] | LD50 [4] [ng] | LC50 [5] [µg/mL] | inhibition [6] [%] | Activity [7] [%] | Activity [8] [%] | Selectivity ratio [9] | inhibition [10] [%] |
| --- | --- | --- | --- | --- | --- | --- | --- | --- | --- | --- |
| CNC(=O)Oc1ccccc1SC | 1150 | 85 | 14 |  |  |  |  |  |  |  |
| CNC(=O)Oc1cccc(CC(C)C)c1 | 2580 | 91.7 | 28 |  |  |  |  |  |  |  |
| CNC(=O)Oc1ccccc1C | 21.8 | 4 | 5.4 |  |  |  |  |  |  |  |
| CCCc1cccc(OC(=O)NC)c1 | 14700 | 1060 | 14 |  | 41 (≈ 212 µM) |  |  |  |  |  |
| C[N+](C)(C)CCCCCCCCCCCCCCCCCCSS(C)(=O)=O |  |  |  |  |  |  |  |  |  | > 95 |
| CCC(CC)CCc1ccccc1OC(=O)NC | 1260 | 12.5 | 100 |  |  |  |  |  |  |  |
| CNC(=O)Oc1ccccc1OCC1CCCCC1 | 8 | 3.5 | 2.3 |  |  |  |  |  |  |  |
| C=C(C)COc1ccccc1OC(=O)NC | 1040 | 12.3 | 84 |  |  |  |  |  |  |  |
| CCC(C)CSc1ccccc1OC(=O)NC (racemic) | 13400 | 280 | 48 |  |  |  |  |  |  |  |
| CCC(C)(c1cccc(OC(=O)NC)c1)C(F)(F)F (racemic) | 54500 | 6250 | 8.7 |  | 68 (≈ 247 µM) |  |  |  |  |  |
| C=C(C)CSc1ccccc1OC(=O)NC | 6900 | 125 | 55 | 12 | 317 (≈ 1340 µM) |  |  |  |  |  |
| CNC(=O)Oc1cccc(CCC(C)C)c1 | 4530 | 86.7 | 53 |  | 342 (≈ 1550 µM) |  |  |  |  |  |
| CNC(=O)Oc1ccccc1 | 45.8 | 3.33 | 13 |  |  |  |  |  |  |  |
| CNC(=O)Oc1cccc([Si](C)(C)C)c1 | 10800 | 1130 | 9.6 |  |  |  |  |  |  |  |
| CCC(C)COc1ccccc1OC(=O)NC (racemic) | 2080 | 9.67 | 216 | 33 | 445 (≈ 1880 µM) |  |  |  |  |  |
| CNC(=O)Oc1ccccc1OCC(C)C | 880 | 10.8 | 81 | 19 | 290 (≈ 1300 µM) |  |  |  |  |  |
| CNC(=O)Oc1ccccc1SCC(C)C | 8770 | 108 | 81 | 10 | 212 (≈ 886 µM) |  |  |  |  |  |
| CNC(=O)Oc1cccc(C(C)(C)C)c1 | 25200 | 2100 | 12 | 4.5 | 37 (≈ 179 µM) |  |  |  |  |  |
